# Screening data as filed in PubChem.
# PGC1a acetyl up = compounds raising PGC1a acetylation signal, primary screen, PGC1a modulator project, cell-based, U2OS, AlphaScreen, signal-increasing mode | overnight | activation, % at 15.6 µM | 350,000 tested, 0.21% active;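 active = every replicate reaching activation of at least 50%, whatever the mean replicate activation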;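 note: hits raise the AlphaScreen acetylation signal above neutral controls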
#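 System: Flag-PGC1a/GCN5 U2OS cells | Quantity: 7000 cells/well | Times: Overnight compound treatment, 37 °C | Measured by: AlphaScreen proximity luminescence, anti-acetyl-lysine antibody | Dosing: One concentration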
# * hit, by the source's call. Only a sample is shown.
SMILES,PGC1a acetyl up
O=C(Nc1cccc(F)c1)N1C[C@@H]2N[C@H](C1)C2c1ccc(-c2ccc(F)cc2)cc1 (stereo partly specified),73*
N#C/C(=C(/O)c1ccco1)c1nc2ccccc2[nH]1,61*
O=C(Nc1ccc2c(c1)C(=O)N(c1ccccc1)C2=O)c1cccs1,-53
COc1ccc2c(c1)c(CC(=O)OCC(N)=O)c(C)n2C(=O)c1ccc(Cl)cc1,-45
CC(C)NC(=O)c1c(O)c2ccccc2[nH]c1=O,97*
CCCCn1nc(NC(=O)c2cccs2)c2cc3ccccc3nc21,-48
C=CCN1C(=O)C(CC(=O)Nc2ccccc2F)S/C1=N\c1nccs1 (stereo unspecified),-49
CCc1ccc(C(=O)CN(C#N)c2nc(C)cc(C)n2)cc1,-49
Fc1cccc(-c2ccc([C@@H]3[C@@H]4CN(Cc5nccs5)C[C@H]3N4)cc2)c1,75*
O=C1C(N2CCOCC2)=C(n2nnc3ccccc32)C(=O)c2ccccc21,-61
CC(C)(c1ccccc1)c1ccc(OCCCNCCO)cc1,88*
Cc1cc(=O)[nH]c(NN=Cc2cc(Br)ccc2O)n1,-50
O=C(Cc1cccc(NC(=O)C2CCN(C(=O)c3ccccc3)CC2)c1)Nc1cccc(C(=O)N2CCCCC2)c1,-42
O=C(Nc1nc(C2C3CC4CC(C3)CC2C4)cs1)c1cc2cc([N+](=O)[O-])ccc2oc1=O (stereo unspecified),52*
CC(=O)Nc1cccc(-c2ccnc3c2CC(C)(C(=O)Nc2ccc4c(c2)OCO4)O3)c1 (stereo unspecified),70*
O=C(C[C@H]1CC[C@H](NC(=O)C2CCC2)[C@@H](CO)O1)NCC1CC1,-57
Cc1cc2cc3c(cc2nc1SCC(=O)OC(C)C)OCCO3,95*
C#CCN(C[C@@H]1[C@@H](OC(=O)Nc2cccs2)[C@@H](OC(=O)Nc2cccs2)Cn2c(=O)ccc(=O)n21)S(=O)(=O)c1ccc(C)cc1,-43
O=C(N/N=C\c1cccc([N+](=O)[O-])c1O)C1COc2ccccc2O1 (stereo unspecified),75*
CC(C)NC(=O)NCC[C@@H]1CC[C@H](NS(=O)(=O)c2ccc(-c3ccccc3)cc2)[C@@H](CO)O1,65*
c1ccc(CNc2ncnc3nc[nH]c23)cc1,-45
CN1CC=C2C(C#N)=C(N)C(C#N)(C#N)C(CCc3ccccc3)C2C1 (stereo unspecified),-45
CCCCn1c(SCC(=O)NCc2ccc3c(c2)OCO3)nnc1C(CC)N(C)C (stereo unspecified),-44
COc1ccc(C(=O)Nc2cc(Cl)ccc2-n2cncn2)c(OC)c1OC,-47
CCOc1ccc(CC(=O)Nc2ccc(NC(=O)c3ccco3)cc2)cc1OCC,133*
SMILES,PGC1a acetyl up
CC(c1n[nH]c(=S)n1Cc1ccccc1)N(C)C (stereo unspecified),-50
CCOc1ccc(NC(=O)CN2CCC(n3cnc4cc(F)ccc43)CC2)cc1,67*
COc1cccc(S(=O)(=O)N2C[C@@H]3N[C@H](C2)C3c2ccc(-c3ccccc3C)cc2)c1 (stereo partly specified),242*
CC1(C)CC(NC(=S)NC(=O)c2cc(Br)ccc2Cl)CC(C)(C)N1,226*
O=C1c2ccc(-c3ccc4c(c3)C(=O)N(CCCO)C4=O)cc2C(=O)N1CCCO,-70
CCN1C(C#N)=C(C#N)N=C(C)CC1(C)C,-109
CC(=O)Nc1ccc(NC2=C/C(=N/S(=O)(=O)c3cccs3)c3ccccc3C2=O)cc1,-70
C[C@@H]1CCCCO[C@H](CN(C)Cc2ccc(C(F)(F)F)cc2)[C@H](C)CN([C@H](C)CO)C(=O)c2cc(NC(=O)Cc3ccccc3)ccc2O1,-42
COc1ccc(S(=O)(=O)N(C)C[C@H]2Oc3ccc(NC(=O)CCN4CCOCC4)cc3C(=O)N([C@@H](C)CO)C[C@@H]2C)cc1,-49
NC(=O)COC(=O)CC(NC(N)=O)c1ccc(Cl)cc1 (stereo unspecified),-107
C[C@H]1CCCCO[C@H](CN(C)Cc2ccncc2)[C@@H](C)CN([C@@H](C)CO)C(=O)c2cc(NS(=O)(=O)c3ccccc3)ccc2O1,-73
NC(=O)NC(=O)Nc1ccccc1Cl,-54
COC(=O)c1cc(Cl)c(NS(=O)(=O)c2ccccc2)cc1OC,-48
CC(=O)CS(=O)(=O)c1ccc(Oc2ccc(S(=O)(=O)CC(C)=O)cc2)cc1,-41
C/C(=N\NC(=O)c1cc(C)[nH]n1)c1ccc(-c2ccccc2)cc1,-79
Nc1c(C(=O)Nc2ccccc2)sc2ncc([N+](=O)[O-])cc12,84*
CN(C)c1ccc(Sc2ccc3nc(N)nc(N)c3c2)cc1,-46
CCOC(=O)NC(=O)CSc1nnnn1-c1ccc(C)cc1,-94
Cc1cccc(S(=O)(=O)N(C)C[C@@H]2OCc3cn(nn3)CCCC(=O)N([C@@H](C)CO)C[C@H]2C)c1,-59
